Test results published in ChEMBL document CHEMBL2157882, “Structure-activity relationship study of pyrimido[1,2-c][1,3]benzothiazin-6-imine derivatives for potent anti-HIV agents” (Bioorg Med Chem, 2012).

Experiments:
[1] = system: Human immunodeficiency virus 1; assay: Antiviral activity against HIV 1 in HeLa-CD4/CCR5 cells assessed as inhibition of viral infectivity after 48 hrs by MAGI assay; format: functional, organism-based; conditions: Human immunodeficiency virus 1, MAGI-CCR5, 48 h
In short: (§1)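 HeLa-CD4/CCR5-LTR/β-gal target cells at 10⁴ cells/well, plated the day before infection; inoculated with virus at 60 MAGI U/well and cultured with graded compound concentrations in fresh medium. After 48 h, X-Gal-stained blue cells were counted per well. EC50 (50% block of infection) was interpolated from the two concentrations bracketing 50% inhibition; three independent experiments.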

HeLa = assay: Cytotoxicity against human HeLa cells expressing CD4/CCR5 at 10 uM; format: cell-based
[2] = system: Human immunodeficiency virus 2; assay: Antiviral activity against HIV 2 EHO in HeLa-CD4/CCR5 cells assessed as inhibition of viral infectivity after 48 hrs by MAGI assay; format: functional, organism-based; conditions: Human immunodeficiency virus 2, EHO, MAGI-CCR5, 48 h; in short: as §1
[3] = system: Human immunodeficiency virus 1; assay: Ratio of PD 404182 EC50 to compound EC50 for HIV 1 BaL in HeLa-CD4/CCR5 cells assessed as inhibition of viral infectivity after 48 hrs by MAGI assay; format: functional
[4] = system: Human immunodeficiency virus 1; assay: Ratio of PD 404182 EC50 to compound EC50 for HIV 1 NL4-3 in HeLa-CD4/CCR5 cells assessed as inhibition of viral infectivity after 48 hrs by MAGI assay; format: functional
[5] = system: Human immunodeficiency virus 2; assay: Ratio of PD 404182 EC50 to compound EC50 for HIV 2 ROD in HeLa-CD4/CCR5 cells assessed as inhibition of viral infectivity after 48 hrs by MAGI assay; format: functional, ISOLATE ROD
[6] = system: Human immunodeficiency virus 2; assay: Ratio of PD 404182 EC50 to compound EC50 for HIV 2 EHO in HeLa-CD4/CCR5 cells assessed as inhibition of viral infectivity after 48 hrs by MAGI assay; format: functional
[7] = system: Human immunodeficiency virus 2; assay: Antiviral activity against HIV 2 ROD in HeLa-CD4/CCR5 cells assessed as inhibition of viral infectivity after 48 hrs by MAGI assay; format: functional, organism-based; conditions: Human immunodeficiency virus 2, ISOLATE ROD, MAGI-CCR5, 48 h; in short: as §1
[8] = system: Human immunodeficiency virus 1; assay: Antiviral activity against HIV 1 BaL in HeLa-CD4/CCR5 cells assessed as inhibition of viral infectivity after 48 hrs by MAGI assay; format: functional, organism-based; conditions: Human immunodeficiency virus 1, BaL, MAGI-CCR5, 48 h; in short: as §1
[9] = system: Human immunodeficiency virus 1; assay: Antiviral activity against HIV 1 NL4-3 in HeLa-CD4/CCR5 cells assessed as inhibition of viral infectivity after 48 hrs by MAGI assay; format: functional, organism-based; conditions: Human immunodeficiency virus 1, NL4-3, MAGI-CCR5, 48 h; in short: as §1
[10] = Cytotoxicity against human HeLa cells expressing CD4/CCR5; format: cell-based
[11] = Therapeutic index, ratio of CC50 for HeLa-CD4/CCR5 cells to EC50 for HIV 1 in HeLa-CD4/CCR5 cells assessed as inhibition of viral infectivity; format: cell-based; conditions: human, read-out: Ratio CC50/EC50

SMILES | EC50 [1] [nM] | also measured
COc1ccc(CN2CCC3(CC2)CN=C2c4ccc(Br)cc4SC(=N)N2C3)cc1 | 1450 | 
N=C1Sc2cc(-c3cccnc3)ccc2C2=NCCCN12 | 450 | 
N=C1Sc2cc(-c3cc4ccccc4s3)ccc2C2=NCCCN12 | 260 | 
COc1ccc(-c2ccc3c(c2)SC(=N)N2CCCN=C32)cc1OC | 270 | 
N=C1Sc2cc(-n3cccn3)ccc2C2=NCCCN12 | 420 | 
COc1ccc(Cl)cc1-c1ccc2c(c1)SC(=N)N1CCCN=C21 | 480 | 
N#Cc1cccc(-c2ccc3c(c2)SC(=N)N2CCCN=C32)c1 | 1170 | 
N=C1Sc2cc(-c3ccc(C(N)=O)cc3)ccc2C2=NCCCN12 | 8710 | 
N=C1Sc2cc(Br)ccc2C2=NCC3(CCCCC3)CN12 | 250 | 
CS(=O)(=O)N1CCC2(CC1)CN=C1c3ccc(Br)cc3SC(=N)N1C2 | 1810 | 
N=C1Sc2cc(-c3ccc4[nH]cc(C(=O)C(F)(F)F)c4c3)ccc2C2=NCCCN12 | > 1000 | Activity (HeLa): Toxic
N=C1Sc2cc(-c3ccc(OC(F)(F)F)cc3)ccc2C2=NCCCN12 | 380 | 
N#Cc1ccc(-c2ccc3c(c2)SC(=N)N2CCCN=C32)cc1 | 440 | 
N=C1Sc2cc(-c3ccc4c(c3)OCO4)ccc2C2=NCCCN12 | 150 | EC50 [2]: 140 nM; Ratio EC50 [3]: 3; Ratio EC50 [4]: 2; Ratio EC50 [5]: 3; Ratio EC50 [6]: 2; EC50 [7]: 100 nM; EC50 [8]: 130 nM; EC50 [9]: 230 nM
N=C1Sc2cc(Br)ccc2C2=NCC3(CCOCC3)CN12 | 1730 | 
N=C1Sc2cc(-c3ccc(C(F)(F)F)cc3)ccc2C2=NCCCN12 | 550 | 
N=C1Sc2cc(-c3cc4ccccc4o3)ccc2C2=NCCCN12 | 200 | 
N=C1Sc2cc(Br)ccc2C2=NCC3(CCN(C(N)=O)CC3)CN12 | > 10000 | 
CC(=O)N1CCC2(CC1)CN=C1c3ccc(Br)cc3SC(=N)N1C2 | 2740 | 
N=C1Sc2cc(-c3ccncc3)ccc2C2=NCCCN12 | 540 | 
CC(O)c1cccc(-c2ccc3c(c2)SC(=N)N2CCCN=C32)c1 (racemic) | 1190 | 
COC(=O)N1CCC2(CC1)CN=C1c3ccc(Br)cc3SC(=N)N1C2 | 440 | 
N=C1Sc2cc(-c3ccc4ncccc4c3)ccc2C2=NCCCN12 | 250 | 
COc1cccc(-c2ccc3c(c2)SC(=N)N2CCCN=C32)c1 | 150 | 
COC(=O)c1cccc(-c2ccc3c(c2)SC(=N)N2CCCN=C32)c1 | 390 | 

SMILES | EC50 [1] [nM] | also measured
COc1ccc(-c2ccc3c(c2)SC(=N)N2CCCN=C32)cc1Cl | 320 | 
N=C1Sc2cc(-c3ccco3)ccc2C2=NCCCN12 | 260 | 
N=C1Sc2cc(-c3ccc4c(c3)OCCO4)ccc2C2=NCCCN12 | 260 | 
COC(=O)c1ccc(-c2ccc3c(c2)SC(=N)N2CCCN=C32)cc1 | 810 | 
COc1ccc(-c2ccc3c(c2)SC(=N)N2CCCN=C32)cc1 | 240 | 
CC(=O)Nc1cccc(-c2ccc3c(c2)SC(=N)N2CCCN=C32)c1 | > 10000 | 
N=C1Sc2cc(-c3ccccc3)ccc2C2=NCCCN12 | 240 | 
CC1(C)CN=C2c3ccccc3SC(=N)N2C1 | 240 | 
N=C1Sc2cc(-c3ccsc3)ccc2C2=NCCCN12 | 220 | 
N=C1Sc2cc(-n3ccnc3)ccc2C2=NCCCN12 | 5120 | 
N=C1Sc2cc(-c3ccccc3-c3ccccc3)ccc2C2=NCCCN12 | 320 | 
N=C1Sc2cc(-c3cccc(O)c3)ccc2C2=NCCCN12 | 2620 | 
CSc1ccc(-c2ccc3c(c2)SC(=N)N2CCCN=C32)cc1 | 200 | 
N=C1Sc2ccccc2C2=NCCCN12 | 440 | EC50 [2]: 310 nM; CC50 [10]: > 100000 nM; EC50 [7]: 300 nM; EC50 [8]: 370 nM; EC50 [9]: 380 nM; selectivity ratio [11]: > 200
COc1cc(-c2ccc3c(c2)SC(=N)N2CCCN=C32)cc(OC)c1OC | 250 | 
CC(C)Oc1cccc(-c2ccc3c(c2)SC(=N)N2CCCN=C32)c1 | 320 | 
N=C1Sc2cc(Br)ccc2C2=NCCCN12 | 250 | 
N=C1Sc2cc(-c3ccc4c(C(=O)C(F)(F)F)c[nH]c4c3)ccc2C2=NCCCN12 | > 1000 | Activity (HeLa): Toxic
N=C1Sc2cc(-c3cccc4ccccc34)ccc2C2=NCCCN12 | 390 | 
CS(=O)(=O)Nc1cccc(-c2ccc3c(c2)SC(=N)N2CCCN=C32)c1 | > 10000 | 
N=C1Sc2cc(-c3ccc([N+](=O)[O-])cc3)ccc2C2=NCCCN12 | 460 | 
N=C1Sc2cc(-c3ccc4ccccc4c3)ccc2C2=NCCCN12 | 200 | 
COc1ccccc1-c1ccc2c(c1)SC(=N)N1CCCN=C21 | 410 | 
N=C1Sc2cc(-c3cccc([N+](=O)[O-])c3)ccc2C2=NCCCN12 | 1260 | 
N=C1Sc2cc(-c3cccc(-c4ccccc4)c3)ccc2C2=NCCCN12 | 1350 | 
